From ChEMBL document CHEMBL1649165, “Activity profile in vitro of micafungin against Spanish clinical isolates of common and emerging species of yeasts and molds” (2009)
≈ marks a conversion by molar mass, not a printed value.

How the values were obtained:
Assay type in all cases: functional
Diutina rugosa = test: Antimicrobial activity against Candida rugosa by broth microdilution method
Procedure, shortened: (§1)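 Clinical isolates from human patients, tested by broth microdilution using the AFST-EUCAST reference procedure for fermentative yeasts. The MIC was read per that reference method.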

Nakaseomyces glabratus = test: Antimicrobial activity against Candida glabrata by broth microdilution method; procedure, shortened: as §1
Paecilomyces variotii = test: Antimicrobial activity against Paecilomyces variotii by broth microdilution method
Procedure, shortened: (§2)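 Filamentous fungus clinical isolates tested by the AFST-EUCAST reference broth microdilution method for moulds. For echinocandins, the endpoint was the minimum effective concentration: the lowest drug concentration giving aberrant hyphal growth, read with an inverted microscope.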

[1] = system: Meyerozyma guilliermondii; test: Antimicrobial activity against Candida guilliermondii by broth microdilution method; procedure, shortened: as §1
Aspergillus niger = test: Antimicrobial activity against Aspergillus niger by broth microdilution method
Procedure, shortened: (§3)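 Clinical mould isolates, tested by broth microdilution using the AFST-EUCAST reference method for filamentous fungi. For echinocandins, the endpoint was the minimum effective concentration: the lowest drug concentration giving aberrant hyphal growth, read with an inverted microscope.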

Aspergillus flavus = test: Antimicrobial activity against Aspergillus flavus by broth microdilution method; procedure, shortened: as §3
Penicillium = test: Antimicrobial activity against Penicillium spp. by broth microdilution method; procedure, shortened: as §2
Papiliotrema laurentii = test: Antimicrobial activity against Cryptococcus laurentii by broth microdilution method
Procedure, shortened: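 Clinical isolates of nonfermentative yeasts, tested by broth microdilution following EUCAST recommendations. The only change from that method was a minor modification to improve growth.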

Rhizopus arrhizus = test: Antimicrobial activity against Rhizopus oryzae by broth microdilution method; procedure, shortened: as §2
[Candida] intermedia = Antimicrobial activity against Candida intermedia by broth microdilution method; details: Sungouiella intermedia; procedure, shortened: as §1
Lomentospora prolificans = test: Antimicrobial activity against Scedosporium prolificans by broth microdilution method; procedure, shortened: as §2
Trichosporon ovoides = test: Antimicrobial activity against Trichosporon ovoides by broth microdilution method
Procedure, shortened: (§4)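 Nonfermentative yeast clinical isolates (Rhodotorula, Trichosporon) tested by broth microdilution. The EUCAST yeast recommendations were followed strictly, with one minor modification to improve growth. MIC was read as the endpoint.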

Alternaria alternata = test: Antimicrobial activity against Alternaria alternata by broth microdilution method; procedure, shortened: as §3
[Candida] inconspicua = Antimicrobial activity against Candida inconspicua by broth microdilution method; details: Pichia inconspicua; procedure, shortened: as §1
Trichoderma = test: Antimicrobial activity against Trichoderma spp. by broth microdilution method; procedure, shortened: as §2
Trichosporon dermatis = test: Antimicrobial activity against Trichosporon dermatis by broth microdilution method; details: Cutaneotrichosporon dermatis; procedure, shortened: as §4
Aspergillus ochraceus = test: Antimicrobial activity against Aspergillus ochraceus by broth microdilution method; procedure, shortened: as §3
Candida parapsilosis = test: Antimicrobial activity against Candida parapsilosis by broth microdilution method; details: Lodderomyces parapsilosis; procedure, shortened: as §1
Rhodotorula mucilaginosa = test: Antimicrobial activity against Rhodotorula mucilaginosa by broth microdilution method; procedure, shortened: as §4
Aspergillus sydowii = test: Antimicrobial activity against Aspergillus sydowii by broth microdilution method; procedure, shortened: as §3
Magnusiomyces capitatus = test: Antimicrobial activity against Dipodascus capitatus by broth microdilution method
Aspergillus fumigatus = test: Antimicrobial activity against Aspergillus fumigatus by broth microdilution method; procedure, shortened: as §3
Fusarium proliferatum = test: Antimicrobial activity against Fusarium proliferatum by broth microdilution method; procedure, shortened: as §3
Hortaea werneckii = test: Antimicrobial activity against Hortaea werneckii by broth microdilution method
Wickerhamomyces anomalus = test: Antimicrobial activity against Candida pelliculosa by broth microdilution method; details: Hansenula anomala; procedure, shortened: as §1
Torulaspora delbrueckii = test: Antimicrobial activity against Candida coliculosa by broth microdilution method; procedure, shortened: as §1
Geotrichum candidum = test: Antimicrobial activity against Galactomyces geotrichum by broth microdilution method
Fusarium verticillioides = test: Antimicrobial activity against Fusarium verticillioides by broth microdilution method; procedure, shortened: as §2
Aureobasidium pullulans = test: Antimicrobial activity against Aureobasidium pullulans by broth microdilution method
Aspergillus nidulans = test: Antimicrobial activity against Aspergillus nidulans by broth microdilution method; procedure, shortened: as §3
Rhodotorula glutinis = test: Antimicrobial activity against Rhodotorula glutinis by broth microdilution method; procedure, shortened: as §4
Fusarium equiseti = test: Antimicrobial activity against Fusarium equiseti by broth microdilution method; procedure, shortened: as §3
[2] = Antimicrobial activity against Rhizopus microsporus by broth microdilution method; procedure, shortened: as §2
Aspergillus glaucus = test: Antimicrobial activity against Aspergillus glaucus by broth microdilution method; procedure, shortened: as §3
Aspergillus sclerotiorum = test: Antimicrobial activity against Aspergillus sclerotiorum by broth microdilution method; procedure, shortened: as §3
Aspergillus terreus = test: Antimicrobial activity against Aspergillus terreus by broth microdilution method; procedure, shortened: as §3
Fusarium oxysporum = test: Antimicrobial activity against Fusarium oxysporum by broth microdilution method; procedure, shortened: as §3
Lewia infectoria = test: Antimicrobial activity against Alternaria infectoria by broth microdilution method; procedure, shortened: as §3
Fusarium reticulatum = test: Antimicrobial activity against Fusarium reticulatum by broth microdilution method; procedure, shortened: as §2
Kluyveromyces marxianus = test: Antimicrobial activity against Candida kefyr by broth microdilution method; procedure, shortened: as §1
Yarrowia lipolytica = test: Antimicrobial activity against Yarrowia lipolytica by broth microdilution method

With `C[C@@H](c1ncncc1F)[C@](O)(Cn1cncn1)c1ccc(F)cc1F` [VORICONAZOLE] the MIC50 (Diutina rugosa) was 0.12 µg/mL (≈ 0.344 µM), the MIC90 (Diutina rugosa) was > 8 µg/mL and the MIC50 (Nakaseomyces glabratus) was 0.12 µg/mL (≈ 0.344 µM). For the same compound, the MIC90 (Nakaseomyces glabratus) was 1 µg/mL (≈ 2.86 µM), the MIC50 (Paecilomyces variotii) was 1 µg/mL (≈ 2.86 µM) and the MIC90 (Paecilomyces variotii) was > 8 µg/mL. For the same compound, the MIC50 [1] was 0.12 µg/mL (≈ 0.344 µM), the MIC90 [1] was > 8 µg/mL and the MIC50 (Aspergillus niger) was 1 µg/mL (≈ 2.86 µM). The MIC90 (Aspergillus niger) was 2 µg/mL (≈ 5.73 µM), the MIC50 (Aspergillus flavus) was 1 µg/mL (≈ 2.86 µM) and the MIC90 (Aspergillus flavus) was 2 µg/mL (≈ 5.73 µM). The MIC50 (Penicillium) was 2 µg/mL (≈ 5.73 µM), the MIC90 (Penicillium) was 8 µg/mL (≈ 22.9 µM) and the MIC50 (Papiliotrema laurentii) was 0.5 µg/mL (≈ 1.43 µM). For the same compound, the MIC90 (Papiliotrema laurentii) was > 8 µg/mL, the MIC50 (Rhizopus arrhizus) was > 8 µg/mL and the MIC90 (Rhizopus arrhizus) was > 8 µg/mL. For the same compound, the MIC50 ([Candida] intermedia) was 0.12 µg/mL (≈ 0.344 µM), the MIC90 ([Candida] intermedia) was > 8 µg/mL and the MIC50 (Lomentospora prolificans) was > 8 µg/mL. For the same compound, the MIC90 (Lomentospora prolificans) was > 8 µg/mL, the MIC50 (Trichosporon ovoides) was 0.5 µg/mL (≈ 1.43 µM) and the MIC90 (Trichosporon ovoides) was > 8 µg/mL. The MIC50 (Alternaria alternata) was 4 µg/mL (≈ 11.5 µM), the MIC90 (Alternaria alternata) was > 8 µg/mL and the MIC50 ([Candida] inconspicua) was 0.12 µg/mL (≈ 0.344 µM). For the same compound, the MIC90 ([Candida] inconspicua) was > 8 µg/mL, the MIC50 (Trichoderma) was 4 µg/mL (≈ 11.5 µM) and the MIC90 (Trichoderma) was > 8 µg/mL. For the same compound, the MIC50 (Trichosporon dermatis) was 0.5 µg/mL (≈ 1.43 µM), the MIC90 (Trichosporon dermatis) was > 8 µg/mL and the MIC50 (Aspergillus ochraceus) was 0.25 µg/mL (≈ 0.716 µM). The MIC90 (Aspergillus ochraceus) was > 8 µg/mL, the MIC50 (Candida parapsilosis) was 0.02 µg/mL (≈ 0.0573 µM) and the MIC90 (Candida parapsilosis) was 0.02 µg/mL (≈ 0.0573 µM). The MIC50 (Rhodotorula mucilaginosa) was 4 µg/mL (≈ 11.5 µM), the MIC90 (Rhodotorula mucilaginosa) was > 8 µg/mL and the MIC50 (Aspergillus sydowii) was 1 µg/mL (≈ 2.86 µM). The MIC90 (Aspergillus sydowii) was 2 µg/mL (≈ 5.73 µM), the MIC50 (Magnusiomyces capitatus) was 0.5 µg/mL (≈ 1.43 µM) and the MIC90 (Magnusiomyces capitatus) was 1 µg/mL (≈ 2.86 µM). For the same compound, the MIC50 (Aspergillus fumigatus) was 0.5 µg/mL (≈ 1.43 µM), the MIC90 (Aspergillus fumigatus) was 1 µg/mL (≈ 2.86 µM) and the MIC50 (Fusarium proliferatum) was 8 µg/mL (≈ 22.9 µM). The MIC90 (Fusarium proliferatum) was 8 µg/mL (≈ 22.9 µM), the MIC50 (Hortaea werneckii) was 0.06 µg/mL (≈ 0.172 µM) and the MIC90 (Hortaea werneckii) was > 8 µg/mL. For the same compound, the MIC50 (Wickerhamomyces anomalus) was 0.12 µg/mL (≈ 0.344 µM), the MIC90 (Wickerhamomyces anomalus) was > 8 µg/mL and the MIC50 (Torulaspora delbrueckii) was 0.12 µg/mL (≈ 0.344 µM). The MIC90 (Torulaspora delbrueckii) was > 8 µg/mL, the MIC50 (Geotrichum candidum) was 0.5 µg/mL (≈ 1.43 µM) and the MIC90 (Geotrichum candidum) was 1 µg/mL (≈ 2.86 µM). The MIC50 (Fusarium verticillioides) was 8 µg/mL (≈ 22.9 µM), the MIC90 (Fusarium verticillioides) was > 8 µg/mL and the MIC50 (Aureobasidium pullulans) was 0.06 µg/mL (≈ 0.172 µM). The MIC90 (Aureobasidium pullulans) was > 8 µg/mL, the MIC50 (Aspergillus nidulans) was 0.25 µg/mL (≈ 0.716 µM) and the MIC90 (Aspergillus nidulans) was 1 µg/mL (≈ 2.86 µM). For the same compound, the MIC50 (Rhodotorula glutinis) was 0.5 µg/mL (≈ 1.43 µM), the MIC90 (Rhodotorula glutinis) was > 8 µg/mL and the MIC50 (Fusarium equiseti) was 4 µg/mL (≈ 11.5 µM). The MIC90 (Fusarium equiseti) was > 8 µg/mL, the MIC50 [2] was > 8 µg/mL and the MIC90 [2] was > 8 µg/mL. The MIC50 (Aspergillus glaucus) was 0.25 µg/mL (≈ 0.716 µM), the MIC90 (Aspergillus glaucus) was > 8 µg/mL and the MIC50 (Aspergillus sclerotiorum) was 0.25 µg/mL (≈ 0.716 µM). For the same compound, the MIC90 (Aspergillus sclerotiorum) was > 8 µg/mL, the MIC50 (Aspergillus terreus) was 1 µg/mL (≈ 2.86 µM) and the MIC90 (Aspergillus terreus) was 2 µg/mL (≈ 5.73 µM). For the same compound, the MIC50 (Fusarium oxysporum) was 4 µg/mL (≈ 11.5 µM), the MIC90 (Fusarium oxysporum) was > 8 µg/mL and the MIC50 (Lewia infectoria) was 2 µg/mL (≈ 5.73 µM). The MIC90 (Lewia infectoria) was > 8 µg/mL, the MIC50 (Fusarium reticulatum) was 4 µg/mL (≈ 11.5 µM) and the MIC90 (Fusarium reticulatum) was > 8 µg/mL. The MIC50 (Kluyveromyces marxianus) was 0.02 µg/mL (≈ 0.0573 µM), the MIC90 (Kluyveromyces marxianus) was 0.02 µg/mL (≈ 0.0573 µM) and the MIC50 (Yarrowia lipolytica) was 0.5 µg/mL (≈ 1.43 µM). For the same compound, the MIC90 (Yarrowia lipolytica) was 2 µg/mL (≈ 5.73 µM).
